Experimental data: ChEMBL document CHEMBL2424560, “Structure- and reactivity-based development of covalent inhibitors of the activating and gatekeeper mutant forms of the epidermal growth factor receptor (EGFR)” (J Med Chem, 2013)
pIC50: −log10 of the molar value. Activity calls are given as the source filed them. The calls are words filed in the database; no cut-off is given here.

Key:
[1] = target: Epidermal growth factor receptor (Homo sapiens, UniProt P00533, EX19DEL); assay type: cell-based, PC-9
Epidermal growth factor receptor (Homo sapiens, UniProt P00533, EX19DEL), sequence (P00533 whole entry, looked up, stated change not applied): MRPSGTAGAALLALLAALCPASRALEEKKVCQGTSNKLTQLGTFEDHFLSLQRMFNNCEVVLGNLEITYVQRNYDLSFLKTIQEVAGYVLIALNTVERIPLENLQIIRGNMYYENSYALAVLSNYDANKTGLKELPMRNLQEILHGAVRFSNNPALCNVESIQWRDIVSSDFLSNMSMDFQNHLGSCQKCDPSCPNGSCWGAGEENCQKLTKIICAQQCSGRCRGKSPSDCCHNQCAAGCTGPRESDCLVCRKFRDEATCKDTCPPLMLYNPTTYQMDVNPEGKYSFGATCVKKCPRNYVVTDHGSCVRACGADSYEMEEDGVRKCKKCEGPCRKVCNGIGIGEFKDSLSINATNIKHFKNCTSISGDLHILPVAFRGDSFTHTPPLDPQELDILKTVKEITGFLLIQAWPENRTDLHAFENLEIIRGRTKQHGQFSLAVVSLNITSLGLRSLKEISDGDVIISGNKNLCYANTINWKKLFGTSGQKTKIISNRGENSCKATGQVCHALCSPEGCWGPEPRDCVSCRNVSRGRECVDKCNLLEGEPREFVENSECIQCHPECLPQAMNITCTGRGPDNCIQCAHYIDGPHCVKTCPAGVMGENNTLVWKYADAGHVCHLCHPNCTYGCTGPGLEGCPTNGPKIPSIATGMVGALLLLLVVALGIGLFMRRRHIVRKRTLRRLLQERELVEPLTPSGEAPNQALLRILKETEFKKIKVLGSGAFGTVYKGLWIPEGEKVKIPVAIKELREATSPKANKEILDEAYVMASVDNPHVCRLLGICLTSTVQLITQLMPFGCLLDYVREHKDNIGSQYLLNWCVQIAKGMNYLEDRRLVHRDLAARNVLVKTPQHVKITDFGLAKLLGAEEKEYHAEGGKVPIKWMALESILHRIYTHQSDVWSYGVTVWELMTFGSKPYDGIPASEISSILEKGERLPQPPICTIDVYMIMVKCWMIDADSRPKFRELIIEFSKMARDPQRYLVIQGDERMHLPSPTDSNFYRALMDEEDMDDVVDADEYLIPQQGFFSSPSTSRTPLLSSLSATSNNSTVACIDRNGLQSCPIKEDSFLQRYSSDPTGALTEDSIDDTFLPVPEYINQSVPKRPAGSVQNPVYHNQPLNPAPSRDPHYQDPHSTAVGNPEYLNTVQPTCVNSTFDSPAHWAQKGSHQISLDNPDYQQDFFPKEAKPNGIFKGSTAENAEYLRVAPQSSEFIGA

[2] = target: T1, Epidermal growth factor receptor (Homo sapiens, UniProt P00533); assay type: cell-based, LoVo
T1 sequence (P00533 whole entry): as the sequence (P00533 whole entry, looked up, stated change not applied) above

[3] = target: Epidermal growth factor receptor (Homo sapiens, UniProt P00533, L858R/T790M); assay type: cell-based, NCI-H1975
Epidermal growth factor receptor (Homo sapiens, UniProt P00533, L858R/T790M), sequence (P00533 25-1210 T790M/L858R limits assumed): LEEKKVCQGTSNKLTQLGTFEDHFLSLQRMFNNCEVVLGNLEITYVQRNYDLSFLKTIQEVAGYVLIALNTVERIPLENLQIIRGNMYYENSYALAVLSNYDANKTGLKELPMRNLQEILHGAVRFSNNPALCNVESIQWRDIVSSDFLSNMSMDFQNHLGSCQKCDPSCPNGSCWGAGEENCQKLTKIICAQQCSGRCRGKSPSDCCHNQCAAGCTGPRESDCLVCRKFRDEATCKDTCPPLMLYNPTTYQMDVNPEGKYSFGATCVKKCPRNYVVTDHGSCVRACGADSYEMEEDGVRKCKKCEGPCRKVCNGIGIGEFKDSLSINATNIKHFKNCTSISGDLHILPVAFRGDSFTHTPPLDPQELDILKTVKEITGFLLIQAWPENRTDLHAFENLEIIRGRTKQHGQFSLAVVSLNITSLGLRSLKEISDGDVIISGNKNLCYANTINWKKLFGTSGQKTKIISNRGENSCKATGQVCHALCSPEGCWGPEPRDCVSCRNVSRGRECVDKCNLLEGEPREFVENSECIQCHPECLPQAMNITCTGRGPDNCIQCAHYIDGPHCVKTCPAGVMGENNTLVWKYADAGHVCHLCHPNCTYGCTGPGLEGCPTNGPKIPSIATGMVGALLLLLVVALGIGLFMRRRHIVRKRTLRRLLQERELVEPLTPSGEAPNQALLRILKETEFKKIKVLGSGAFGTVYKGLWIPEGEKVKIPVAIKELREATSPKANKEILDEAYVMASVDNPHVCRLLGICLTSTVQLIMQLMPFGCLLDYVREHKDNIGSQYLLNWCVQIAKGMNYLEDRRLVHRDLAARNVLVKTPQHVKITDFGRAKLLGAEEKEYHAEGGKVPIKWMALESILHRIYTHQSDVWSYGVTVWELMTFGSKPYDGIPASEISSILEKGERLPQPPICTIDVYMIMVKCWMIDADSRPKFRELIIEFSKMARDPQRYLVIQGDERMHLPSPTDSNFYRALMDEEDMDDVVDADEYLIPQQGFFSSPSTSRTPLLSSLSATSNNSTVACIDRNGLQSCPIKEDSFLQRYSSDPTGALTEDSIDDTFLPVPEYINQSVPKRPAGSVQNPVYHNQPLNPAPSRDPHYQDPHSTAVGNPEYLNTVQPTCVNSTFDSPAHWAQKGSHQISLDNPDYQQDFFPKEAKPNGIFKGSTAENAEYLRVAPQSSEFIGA

[4] = Lipophilicity, log D of the compound at pH 7.4; assay type: physicochemical; details: buffer
[5] = (§1) Inhibition of human recombinant N-terminal GST-tagged EGFR L858R/[…] double mutant after 50 mins by HTRF assay
[6] = Half life in phosphate buffer at pH 7.4 at 50 uM by LC-MS analysis in presence of glutathione; assay type: physicochemical; details: phosphate buffer with glutathione
[7] = target: Maternal embryonic leucine zipper kinase (Homo sapiens) (UniProt Q14680); assay: Inhibition of MELK (unknown origin) at 1 uM relative to control
Maternal embryonic leucine zipper kinase (Homo sapiens), sequence (Q14680 whole entry, looked up): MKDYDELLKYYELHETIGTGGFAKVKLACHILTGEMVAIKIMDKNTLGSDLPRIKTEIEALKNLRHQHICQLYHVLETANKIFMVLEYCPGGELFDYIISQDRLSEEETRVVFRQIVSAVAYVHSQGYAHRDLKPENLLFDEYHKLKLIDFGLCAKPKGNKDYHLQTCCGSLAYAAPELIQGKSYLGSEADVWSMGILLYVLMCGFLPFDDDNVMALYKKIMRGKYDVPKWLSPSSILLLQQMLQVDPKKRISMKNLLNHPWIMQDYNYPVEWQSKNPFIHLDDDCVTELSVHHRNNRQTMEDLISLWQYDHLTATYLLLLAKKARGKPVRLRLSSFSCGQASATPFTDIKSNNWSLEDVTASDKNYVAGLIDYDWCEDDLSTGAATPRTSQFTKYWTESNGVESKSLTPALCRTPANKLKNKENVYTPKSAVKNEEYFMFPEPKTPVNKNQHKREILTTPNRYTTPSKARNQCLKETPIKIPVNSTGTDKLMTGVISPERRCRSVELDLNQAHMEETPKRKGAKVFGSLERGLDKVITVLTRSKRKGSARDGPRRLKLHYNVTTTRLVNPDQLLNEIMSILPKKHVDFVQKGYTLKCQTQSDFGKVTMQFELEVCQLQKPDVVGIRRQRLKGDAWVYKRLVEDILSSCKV
Summary of the method: (§2)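 Broad panel of >70 kinases run as biochemical assays at University of Dundee, compound tested at 1 μM; percent inhibition relative to control.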

[8] = target: Mitogen-activated protein kinase kinase kinase 11 (Homo sapiens) (UniProt Q16584); assay: Inhibition of MAP3K11 (unknown origin) at 1 uM relative to control
Mitogen-activated protein kinase kinase kinase 11 (Homo sapiens), sequence (Q16584 whole entry, looked up): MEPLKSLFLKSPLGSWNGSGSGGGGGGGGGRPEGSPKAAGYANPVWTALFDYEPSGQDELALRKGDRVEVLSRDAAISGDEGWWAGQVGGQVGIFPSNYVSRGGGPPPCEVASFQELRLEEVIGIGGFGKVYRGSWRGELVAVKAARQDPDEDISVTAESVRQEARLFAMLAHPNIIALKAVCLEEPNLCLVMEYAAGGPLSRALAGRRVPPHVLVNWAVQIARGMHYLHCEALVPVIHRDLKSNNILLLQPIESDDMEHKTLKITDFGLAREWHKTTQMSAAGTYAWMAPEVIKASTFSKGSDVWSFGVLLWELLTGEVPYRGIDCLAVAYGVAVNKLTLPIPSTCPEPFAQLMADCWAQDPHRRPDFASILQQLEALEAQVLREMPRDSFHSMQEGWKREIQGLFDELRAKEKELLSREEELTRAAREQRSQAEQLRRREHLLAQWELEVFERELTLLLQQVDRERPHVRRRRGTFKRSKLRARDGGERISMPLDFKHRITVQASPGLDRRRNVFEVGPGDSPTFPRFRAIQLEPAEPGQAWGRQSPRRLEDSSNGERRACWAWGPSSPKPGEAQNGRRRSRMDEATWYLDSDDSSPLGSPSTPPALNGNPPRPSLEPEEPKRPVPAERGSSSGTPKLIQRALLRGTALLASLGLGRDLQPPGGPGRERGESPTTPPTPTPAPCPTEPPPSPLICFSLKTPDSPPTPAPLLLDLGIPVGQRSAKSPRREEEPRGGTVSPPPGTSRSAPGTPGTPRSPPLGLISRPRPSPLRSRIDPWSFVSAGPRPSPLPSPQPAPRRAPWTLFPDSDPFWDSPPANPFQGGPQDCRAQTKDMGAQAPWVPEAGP
Summary of the method: as §2

[9] = target: T2, Lymphokine-activated killer T-cell-originated protein kinase (Homo sapiens) (UniProt Q96KB5); assay: Inhibition of PBK (unknown origin) at 1 uM relative to control
T2 sequence (whole entry): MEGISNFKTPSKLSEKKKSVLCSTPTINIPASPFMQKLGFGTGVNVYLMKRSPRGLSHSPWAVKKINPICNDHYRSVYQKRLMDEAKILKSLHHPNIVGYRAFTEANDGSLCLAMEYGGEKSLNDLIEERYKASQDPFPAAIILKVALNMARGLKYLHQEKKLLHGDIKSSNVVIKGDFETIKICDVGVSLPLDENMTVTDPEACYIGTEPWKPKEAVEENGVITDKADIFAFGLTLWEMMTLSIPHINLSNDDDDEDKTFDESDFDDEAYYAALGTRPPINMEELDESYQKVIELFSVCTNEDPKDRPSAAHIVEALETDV
Summary of the method: as §2

[10] = target: Tyrosine-protein kinase BTK (Homo sapiens) (UniProt Q06187); assay: Inhibition of BTK (unknown origin) at 1 uM relative to control
Summary of the method: as §2

PC-9 = assay: Antitumor activity against human PC9 cells harboring EGFR exon 19 deletion activating mutant xenografted in SCID mouse assessed as tumor growth inhibition at 60 mg/kg/day, po after 7 days relative to vehicle-treated control; assay type: functional; details: read-out: TGI
NCI-H1975 [11] = assay: Antitumor activity against human NCI-H1975 cells harboring EGFR L858R/[…] double mutant xenografted in SCID mouse assessed as tumor growth inhibition at 60 mg/kg/day, po after 7 days relative to vehicle-treated control; assay type: functional; details: read-out: TGI
[12] = target: Insulin-like growth factor 1 receptor (Homo sapiens) (UniProt P08069); assay: Inhibition of IGF1R (unknown origin) at 1 uM relative to control
Summary of the method: as §2

[13] = target: Vascular endothelial growth factor receptor 1 (Homo sapiens) (UniProt P17948); assay: Inhibition of FLT1 (unknown origin) at 1 uM relative to control
Summary of the method: as §2

[14] = target: Insulin receptor (Homo sapiens) (UniProt P06213); assay: Inhibition of insulin receptor (unknown origin) at 1 uM relative to control
Summary of the method: as §2

[15] = target: Serine/threonine-protein kinase Chk2 (Homo sapiens) (UniProt O96017); assay: Inhibition of CHK2 (unknown origin) at 1 uM relative to control
Summary of the method: as §2

[16] = target: Calcium/calmodulin-dependent protein kinase kinase 2 (Homo sapiens) (UniProt Q96RR4); assay: Inhibition of CAMKKbeta (unknown origin) at 1 uM relative to control
Summary of the method: as §2

[17] = target: Myosin light chain kinase, smooth muscle (Homo sapiens) (UniProt Q15746); assay: Inhibition of smMLCK (unknown origin) at 1 uM relative to control
Summary of the method: as §2

A-431 = assay: Antitumor activity against wild type human A431 cells xenografted in SCID mouse assessed as tumor growth inhibition at 60 mg/kg/day, po after 7 days relative to vehicle-treated control; assay type: functional; details: read-out: TGI
[18] = Aqueous solubility of the compound; assay type: physicochemical; details: buffer
NCI-H1975 [19] = assay: Selectivity ratio of IC50 for EGFR L858R/[…] double mutant phosphorylation in human NCI-H1975 cells to IC50 for human recombinant N-terminal GST-tagged EGFR L858R/[…] double mutant; assay type: cell-based
[20] = target: T1, Epidermal growth factor receptor; assay: Inhibition of wild type human EGFR after 50 mins by HTRF assay
Homo sapiens [21] = organism: Homo sapiens; assay: Selectivity ratio of IC50 for wild type human EGFR to IC50 for human recombinant N-terminal GST-tagged EGFR L858R/[…] double mutant
Homo sapiens [22] = organism: Homo sapiens; assay: as §1

Row | Compound | pIC50 [1] | pIC50 [2] | pIC50 [3] | pIC50 [5] | also measured
1 | C=CC(=O)Nc1cccc(Nc2ncc(Cl)c(-c3c[nH]c4ccccc34)n2)c1 | 6.57 | 5.46 | 7.09 | 7.28 | logD [4]: > 4.3
2 | CN(C)C/C=C/C(=O)Nc1cc2c(Nc3ccc(F)c(Cl)c3)ncnc2cc1O[C@H]1CCOC1 [AFATINIB] |  |  |  |  | half-life at 50 µM [6]: 25 min
3 | C=CC(=O)Nc1cc(Nc2nccc(-c3c[nH]c4ccccc34)n2)c(OC)cc1N1CCN(C)CC1 | 7.77 | 5.89 | 7.17 |  | logD [4]: 3.4
4 | COc1ccc(NC(=O)/C=C/CN(C)C)cc1Nc1nccc(-c2cnn3ccccc23)n1 | 6.41 | 4.70 | 6.60 |  | 
5 | COc1ccc(NC(=O)/C=C/CN(C)C)cc1Nc1ncc(Cl)c(-c2cnn3ccccc23)n1 |  |  |  |  | inhibition [7]: > 75%; inhibition [8]: > 75%; inhibition [9]: > 75%; inhibition [10]: > 75%; inhibition in vivo at 60 mg/kg/day (PC-9): 134%; inhibition in vivo at 60 mg/kg/day (NCI-H1975 [11]): 105%; inhibition [12]: > 75%; inhibition [13]: > 75%; inhibition [14]: > 75%; inhibition [15]: > 75%; inhibition [16]: > 75%; inhibition [17]: > 75%; inhibition in vivo at 60 mg/kg/day (A-431): 46%
6 | COc1ccc(NC(=O)/C=C/CN(C)C)cc1Nc1ncc(C)c(-c2cnn3ccccc23)n1 | 6.60 | 4.62 | 6.54 |  | 
7 | C=CC(=O)Nc1cc(Nc2ncc(Cl)c(-c3c[nH]c4ccccc34)n2)c(OC)cc1N1CCN(C)CC1 | 7.64 |  |  |  | 
8 | COc1ccc(NC(=O)CC#N)cc1Nc1ncc(Cl)c(-c2c[nH]c3ccccc23)n1 | 5.74 | < 4.52 | 5.55 | 7.19 | 
9 | COc1ccc(NC(=O)/C=C/CN(C)C)cc1Nc1ncc(Cl)c(-c2c[nH]c3ccccc23)n1 | 7.07 | 5.81 | 7.28 |  | 
10 | COc1ccc(NC(=O)CCCN(C)C)cc1Nc1ncc(Cl)c(-c2cnn3ccccc23)n1 |  |  | 5.64 | 7.74 | 
11 | C=CC(=O)Nc1ccccc1 |  |  |  |  | solubility [18]: soluble
12 | COc1ccc(NC(=O)/C=C/CN(C)C)cc1Nc1ncc(F)c(-c2cnn3ccccc23)n1 | 6.42 | 4.72 | 6.66 |  | logD [4]: 3.3
13 | C=CC(=O)Nc1ccc(Nc2ncc(Cl)c(-c3c[nH]c4ccccc34)n2)cc1 | 4.72 | < 4.52 | 4.89 | 6.49 | 
14 | C=CC(=O)N1CCc2cc(OC)c(Nc3ncc(Cl)c(-c4c[nH]c5ccccc45)n3)cc21 | 5.55 | < 4.52 | 5.68 | 7.28 | 
15 | C=CC(=O)Nc1cc(Nc2nccc(-c3cnn4ccccc34)n2)c(OC)cc1N1CCN(C)CC1 | 6.85 | 4.72 |  |  | 
16 | C=CC(=O)Nc1ccc(OC)c(Nc2ncc(Cl)c(-c3cnn4ccccc34)n2)c1 | 6.82 | 4.89 | 7.48 |  | logD [4]: > 4.3
17 | COc1cc(N2CCN(C(C)=O)CC2)ccc1Nc1ncc(Cl)c(-c2c[nH]c3ccccc23)n1 |  |  | 6.11 | 8.05 | Ratio IC50 (NCI-H1975 [19]): 90; pIC50 [20]: 6.10; Ratio IC50 (Homo sapiens [21]): 88
18 | COc1ccc(NC(=O)/C=C/CN(C)C)cc1Nc1ncc([S+](C)[O-])c(-c2cnn3ccccc23)n1 (centres undefined) | 5.89 | < 4.52 | 4.82 |  | logD [4]: 1.3
19 | COc1cc2ncnc(Nc3ccc(F)c(Cl)c3)c2cc1NC(=O)/C=C/CN1CCCCC1 |  |  |  |  | inhibition (Homo sapiens [22]): Active
20 | C=CC(=O)Nc1ccc(OC)c(Nc2ncc(Cl)c(-c3c[nH]c4ccccc34)n2)c1 | 7.54 | 6.26 | 7.66 | 8.20 | logD [4]: > 4.3
21 | C=CC(=O)Nc1cc2c(Nc3ccc(F)c(Cl)c3)ncnc2cc1OCCCN1CCOCC1 |  |  |  |  | inhibition (Homo sapiens [22]): Active
